Published values gathered from unrelated publications.
Lines come from different studies, so protocols differ.
Target: Ephrin type-B receptor 6 (EPHB6, Homo sapiens, UniProt O15197)
One construct used (O15197 32-1021): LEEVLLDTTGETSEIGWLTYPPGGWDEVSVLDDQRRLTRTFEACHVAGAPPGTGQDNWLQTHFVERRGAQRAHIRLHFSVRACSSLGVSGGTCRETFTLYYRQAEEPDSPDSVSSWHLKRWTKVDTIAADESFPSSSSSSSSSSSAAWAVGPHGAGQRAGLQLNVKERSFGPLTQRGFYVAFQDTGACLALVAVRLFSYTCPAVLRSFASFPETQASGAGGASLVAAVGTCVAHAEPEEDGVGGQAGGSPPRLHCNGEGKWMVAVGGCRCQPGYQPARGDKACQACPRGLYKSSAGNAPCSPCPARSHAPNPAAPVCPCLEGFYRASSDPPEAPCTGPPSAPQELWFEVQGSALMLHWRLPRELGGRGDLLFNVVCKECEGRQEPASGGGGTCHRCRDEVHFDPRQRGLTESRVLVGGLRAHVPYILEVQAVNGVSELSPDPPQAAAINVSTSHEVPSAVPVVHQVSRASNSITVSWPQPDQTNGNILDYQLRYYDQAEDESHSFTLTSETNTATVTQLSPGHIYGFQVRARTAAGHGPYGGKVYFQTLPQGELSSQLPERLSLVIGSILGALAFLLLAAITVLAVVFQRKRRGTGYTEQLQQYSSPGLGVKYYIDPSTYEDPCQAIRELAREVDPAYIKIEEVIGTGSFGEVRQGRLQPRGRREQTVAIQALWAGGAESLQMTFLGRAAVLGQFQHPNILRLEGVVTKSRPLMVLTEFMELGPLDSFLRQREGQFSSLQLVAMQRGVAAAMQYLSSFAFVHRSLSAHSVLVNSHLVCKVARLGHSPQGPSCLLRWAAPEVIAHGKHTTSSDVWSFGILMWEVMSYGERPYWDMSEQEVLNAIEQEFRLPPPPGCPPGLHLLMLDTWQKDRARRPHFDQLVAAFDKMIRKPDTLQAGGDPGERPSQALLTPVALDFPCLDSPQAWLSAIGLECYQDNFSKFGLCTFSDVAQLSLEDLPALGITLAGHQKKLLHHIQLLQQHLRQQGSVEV

O=C(c1ccc(Nc2ncc(Cl)c(-c3cc4ccccc4s3)n2)cc1)N1CCC(N2CCCC2)CC1
remaining binding (binding; competition with immobilised ligand; 1 µM): 3.9%

CNC(=O)c1ccc(Nc2ncc(C(F)(F)F)c(NCc3nccnc3N(C)S(C)(=O)=O)n2)cc1
remaining binding (cell-free assay; competition with immobilised ligand; 0.1 µM): 100%

COc1ncc2cc3ccccc3nc2c1C#N
remaining binding (cell-free assay; competition with immobilised ligand; 5 µM): 73%

C[C@H]1CCN(c2nccc(-c3cnn4ncccc34)n2)C1
remaining binding (binding; 1 µM): 85%

Nc1ncc2c(n1)-c1c([nH]c3ccc(C#CC4CC4)cc13)CCCC2
remaining binding (binding; competition with immobilised ligand; 1 µM): 84%

CNC(=O)[C@@H]1CC[C@@H](n2c(-c3ccc4cnccc4c3)nc3ccc(C(=O)NCc4cccc(C(N)=O)c4)cc32)C1
remaining binding (binding; competition with immobilised ligand; 1 µM): 100%

O=C(c1ccc(Nc2ncc(Cl)c(-c3ccc(Cl)s3)n2)cc1)N1CCC(N2CCCC2)CC1
remaining binding (binding; competition with immobilised ligand; 1 µM): 0%

CCN1CCN(Cc2ccc(C(=O)Nc3ccc(C)c(Oc4ccc5c(c4)CC(=O)N5)c3)cc2C(F)(F)F)CC1
remaining binding (binding; competition with immobilised ligand; 1 µM): 91%

CN(C)c1ncc(F)c(-c2cnn3ncccc23)n1
remaining binding (binding; 1 µM): 77%

C[C@@]1(Cc2ccc(C#N)cc2)C(=O)N(c2cc(Cl)cc(Cl)c2)c2ncc(C(=O)NC3(c4nc(C5CCC5)no4)CC3)n21
remaining binding (cell-free assay; competition with immobilised ligand; 1 µM): 100%

COc1cnc(Nc2cccc(S(N)(=O)=O)c2)nc1N1CCN(c2ccccc2)CC1
remaining binding (binding; competition with immobilised ligand; 1 µM): 95%

C=CC(=O)N1CCC(C(=O)NCC(=O)N2CCN(c3nc(-c4cnc(N)nc4C(F)F)nc(N4CCOCC4)n3)CC2)CC1
remaining binding (binding; competition with immobilised ligand; 1 µM): 65%

Cc1nc(N2CC[C@@H](O)C2)ncc1-c1cc(C(F)(F)F)cc2[nH]ncc12
remaining binding (binding; competition with immobilised ligand; 1 µM): 36%

Cc1cnn2ncc(-c3ccnc(N(C)C)n3)c2c1
remaining binding (binding; 1 µM): 80%

O=C(Nc1cccnn1)N1CCC(=Cc2cccc(Oc3ccc(C(F)(F)F)cn3)c2)CC1
remaining binding (cell-free assay; competition with immobilised ligand; 1 µM): 100%

N[C@@H]1CCN(c2nccc(-c3cnn4ncccc34)n2)C1
remaining binding (binding; 1 µM): 52%

O=C(c1ccc(Nc2nccc(-c3cc4ccccc4s3)n2)cc1)N1CCC(N2CCCC2)CC1
remaining binding (binding; competition with immobilised ligand; 1 µM): 2.5%

CN(CCCC(F)(F)F)c1nccc(-c2cnn3ncccc23)n1
remaining binding (binding; 1 µM): 100%

C[C@H](NC(=O)c1cnc2n1[C@](C)(Cc1ccc(C#N)cc1)C(=O)N2c1cc(Cl)c(F)c(Cl)c1)C(=O)NC1(c2ccccn2)CC1
remaining binding (cell-free assay; competition with immobilised ligand; 1 µM): 100%

F[C@@H]1CCN(c2nccc(-c3cnn4ncccc34)n2)C1
remaining binding (binding; 1 µM): 100%

C[C@@H]1CN(c2cc(-c3n[nH]c4ccc(OC5(C)CC5)cc34)ncn2)C[C@H](C)O1
remaining binding (cell-free assay; competition with immobilised ligand; 0.1 µM): 91%

O=C(Nc1c[nH]nc1C(=O)NC1CCNCC1)c1cc(F)cc(F)c1
remaining binding (binding; competition with immobilised ligand; 1 µM): 100%
